An excerpt weighted towards active compounds, which were near 3.1% of everything screened.
ABHD5 PLIN5 PPI = inhibitors of human ABHD5-perilipin-5 interaction; Q00G26+Q8WTS1; Split G. princeps luciferase complementation, luminescence, 4 h; inhibition, % at 4 µM; 360,000 tested, 0.78% active;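 active = inhibition above the mean inhibition across every tested compound plus 3 SD, cut at about 22% in these data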
RBBP9 inh = human RBBP9 hydrolase inhibition; recombinant RBBP9, FP-Rh probe fluorescence polarization; 220,000 tested, 0.2% active; O75884; AID 1515; inhibition, % at 7.94 µM;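 active = inhibition above the campaign mean of all tested compounds plus 3 SD, cut at about 14% in these data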
Target sequence (O75884 whole entry, looked up): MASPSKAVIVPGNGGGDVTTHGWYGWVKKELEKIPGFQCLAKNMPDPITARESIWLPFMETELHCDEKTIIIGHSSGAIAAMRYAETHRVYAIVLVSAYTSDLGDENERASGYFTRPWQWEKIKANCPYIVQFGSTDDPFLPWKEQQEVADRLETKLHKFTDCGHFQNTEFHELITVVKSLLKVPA
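system = RBBP9 protein | input = RBBP9 at 2.5 µM in dispensed solution, before mixing | measured by = fluorescence polarization (mP), excitation 525 nm, emission 598 nm | incubation = enzyme-compound preincubation 30 min, then probe labeling 45 min, 25 °C | buffer or medium = Tris-NaCl-Pluronic buffer, pH 8.0 | compound = single dose 7.94 µM | also added = FP-Rh probe, 375 nM dispensing solution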
LEDGF integ inh = blocks HIV-1 LEDGF/p75-dependent DNA integration; 370,000 tested, 0.64% active; inhibition, % at 3.7 µM; AID 743269; TR-FRET IN-LEDGF/p75 DNA integration, Eu/Cy5;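 active = inhibition above the screen-wide mean plus 3 SD, cut at about 13% in these data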;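 note: signal is the Cy5 over europium emission ratio at 671 and 618 nm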
UHRF1 binding = UHRF1 methyl-DNA binding inhibition; Q96T88; UHRF1 binding to methylated oligo, TR-FRET; inhibition, % at 4.4 µM; 370,000 tested, 0.75% active; AID 687016;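 note: UHRF1 SRA domain binding a hemimethylated CpG hairpin DNA probe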
MBD2 DNA inh = inhibitors of human MBD2 binding to methylated oligonucleotide; TR-FRET; inhibition, % at 4.4 µM; 370,000 tested, 0.31% active; in the data active = inhibition above about 13%
Target sequence (Q9UBB5 whole entry, looked up): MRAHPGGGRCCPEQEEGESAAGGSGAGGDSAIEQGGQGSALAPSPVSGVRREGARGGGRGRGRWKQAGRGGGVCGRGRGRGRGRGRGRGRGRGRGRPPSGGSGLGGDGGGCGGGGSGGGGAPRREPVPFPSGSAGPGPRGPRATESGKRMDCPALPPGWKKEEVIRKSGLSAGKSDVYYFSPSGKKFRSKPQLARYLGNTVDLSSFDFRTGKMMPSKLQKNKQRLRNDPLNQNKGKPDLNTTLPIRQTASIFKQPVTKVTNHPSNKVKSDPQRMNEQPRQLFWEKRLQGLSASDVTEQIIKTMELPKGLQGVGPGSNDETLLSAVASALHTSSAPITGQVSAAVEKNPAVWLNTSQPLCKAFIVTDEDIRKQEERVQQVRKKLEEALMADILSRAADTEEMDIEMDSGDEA
PRMT1 FP inh = blocks human protein arginine methyltransferase 1 | Q99873 | 370,000 tested, 1.3% active | inhibition, % at 2.79 µM | recombinant PRMT1, activity-based probe fluorescence polarization;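 active = inhibition above about 21% made by adding two undisclosed values, limit read from the data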
UHRF1 ctr MBD2 = inhibits human UHRF1 binding to methylated oligonucleotide, MBD2 counter-screen. shares compounds with MBD2 DNA inh. TR-FRET. inhibition, % at 4.4 µM. 1,000 tested, 25% active;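 note: UHRF1 SRA domain binding a labeled hemimethylated CpG hairpin DNA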
MBD2 DBD conf = confirmation of human MBD2-DBD methylated oligonucleotide binding inhibitors | shares compounds with MBD2 DNA inh | TR-FRET MBD2-DBD binding to methylated oligonucleotide | AID 720531 | 1,000 tested, 26% active | inhibition, % at 4.4 µM; in the data active = inhibition above about 14%
Numbers stand for hits; i = inactive; nt = no result shown. Cut-off read from the data, not from the text of the source, unless noted: active = inhibition above about 21%; inactive = the rest.

SMILES	ABHD5 PLIN5 PPI	RBBP9 inh	LEDGF integ inh	UHRF1 binding	MBD2 DNA inh	PRMT1 FP inh	UHRF1 ctr MBD2	MBD2 DBD conf
CCN(CC)S(=O)(=O)c1ccc(C(=O)NCc2nnc(SCC(=O)OC)n2C)cc1	i	i	i	i	20.6	i	i	i
C=CCN1[C@H](CC(C)C)COc2cc(F)ccc2S1(=O)=O	nt	nt	i	i	i	i	nt	nt
CCC(=O)c1ccc(OCC(=O)NCc2ccccc2CN2CCCC2)cc1	i	nt	i	i	34.7	i	i	i
N#Cc1c(-c2ccccc2Cl)c2c([nH]c1=O)-c1ccccc1OC2	i	i	i	i	20.6	i	i	i
CCCCn1c(NC(=O)c2ccccc2)c(C#N)c2nc3ccccc3nc21	i	i	i	i	24.4	i	i	16.6
C=CCOc1ccc(/C=C/C(=O)OCC(=O)NCc2cccc(OC)c2)cc1	i	nt	i	i	i	i	nt	nt
CCOc1cc(CNCc2ccc3c(c2)OCO3)ccc1OC	i	nt	i	i	i	i	nt	nt
Cc1cccc(N2C(=O)CC(Sc3nc(C)c4c(n3)CCCC4)C2=O)c1 (stereo not drawn)	i	i	i	i	13.6	i	i	i
CC1CCC/C(=C\c2ccc(O)cc2)C1=O (stereo not drawn)	i	nt	i	i	i	i	nt	nt
O=c1c2ccccc2[nH]n1[C@@H](Cc1ccccc1)Cn1cc(-c2ccc(-c3ccccc3)cc2)nn1	nt	nt	i	i	i	i	nt	nt
CCc1cccc(NC(=O)CNC(=O)N2CC(=O)Nc3ccccc32)c1	i	nt	i	i	13.8	i	i	i
O=C(COCc1ccccc1)N1CC[C@H]2[C@H](CCCN2Cc2ccc(F)cc2)C1	nt	nt	i	i	i	i	nt	nt
CC(=O)Nc1ccc(NS(=O)(=O)c2ccc(Cl)s2)cc1	i	i	i	i	i	i	nt	nt
O=C(NCc1cccs1)C1CCN(S(=O)(=O)c2ccc([N+](=O)[O-])cc2)CC1	nt	nt	i	i	i	i	nt	nt
COc1ccccc1Cc1c(-c2ccc(C)cc2)nc2ccc(Cl)cn12	i	nt	i	i	i	i	nt	nt
Cc1ccc(C(=O)c2ccccc2C(=O)O)s1	i	i	i	25.9	15.8	i	41.2	13.7
COc1ccc(-c2[nH]nc3oc(=O)cc(C)c23)cc1	i	i	i	i	14	i	i	i
COc1ccc(NC(=O)/C(C#N)=C\c2ccc(Br)o2)cc1	i	i	i	i	14.2	i	i	i
C#CCN1CC(N(C)CCOC(=O)CCCc2ccccc2)CS1(=O)=O (stereo not drawn)	nt	nt	i	i	i	i	nt	nt
CCn1c2ccccc2c2cc(NC(=O)COC(=O)c3cccc(F)c3)ccc21	nt	nt	i	i	i	i	nt	nt
COc1ccccc1OCC(O)CNCc1ccc2c(c1)OCO2 (stereo not drawn)	i	i	i	i	18	i	i	i
CCC(C)[C@H](NC(=O)NC1CCN(Cc2ccccc2)CC1)C(=O)OC (stereo partly drawn)	i	i	i	i	15	i	i	i
Cc1ccc(CN2CC(N3CCC[C@@H]3C)CS2(=O)=O)cc1 (stereo partly drawn)	nt	nt	i	i	i	i	nt	nt
COc1cc(/C=C/C(=O)O)cc(OC)c1O	i	nt	i	i	i	i	nt	nt
O=C(NCc1ccc2c(c1)OCO2)C1CCC(CNS(=O)(=O)c2ccc(Cl)cc2)CC1 (stereo not drawn)	i	i	i	i	20.3	i	i	i
SMILES	ABHD5 PLIN5 PPI	RBBP9 inh	LEDGF integ inh	UHRF1 binding	MBD2 DNA inh	PRMT1 FP inh	UHRF1 ctr MBD2	MBD2 DBD conf
O=[N+]([O-])c1ccc(/C=N/N=C/c2ccc([N+](=O)[O-])o2)o1	i	i	i	i	i	i	nt	nt
CCOC(=O)C1=NOC(C(C)=O)(C(=O)Nc2cc(C)cc(C)c2)C1 (stereo not drawn)	nt	nt	i	i	i	i	nt	nt
CCN(Cc1ccccc1)S(=O)(=O)c1c(C)[nH]c(C)c1C(=O)N1CCCCC1	i	nt	i	i	14	i	i	i
CCCC[C@@H]1C(=O)N2N=Cc3cc4ccccc4cc3[C@H]2N2N=Cc3cc4ccccc4cc3[C@@H]12	nt	nt	i	i	i	i	nt	nt
CC(C)(C)C(=O)Nc1cc(S(=O)(=O)N2CCCCC2)ccc1N1CCCCC1	i	i	i	i	14	i	i	i
COc1ccccc1CCNC(=O)CSc1nc(=O)[nH]c2c1CCC2	i	nt	i	i	23.1	i	i	i
CCOC(=O)C1=C(COC(=O)C2CC(=O)N(c3ccc(C)cc3)C2)NC(=O)NC1C (stereo not drawn)	i	nt	i	36.8	14.2	i	i	i
CCCCC(=O)NC(c1ccc(N(CC)CC)cc1)c1ccc2cccnc2c1O (stereo not drawn)	i	nt	i	i	i	i	nt	nt
COc1cc(C(O)c2nc(-c3ccccc3)cs2)ccc1F (stereo not drawn)	i	nt	i	i	13.9	i	i	i
O=C(OC1CC2CC1[C@H]1CCCCN1C2=O)N1CCN(c2ccccc2)CC1 (stereo partly drawn)	i	nt	i	i	i	i	nt	nt
CCC(=O)Nc1nc2ccccc2n1Cc1ccccc1	i	i	i	i	i	i	nt	nt
C[N+]1(CC(=O)NNc2c3ccccc3nc3ccccc23)CCOCC1	nt	i	i	29	40	i	34	31
COc1cc(NC(=O)c2[nH]c(C)c(C(C)=O)c2C)c(OC)cc1Cl	nt	nt	i	i	i	i	nt	nt
CCOC(=O)N1CCN(S(=O)(=O)/C=C/c2ccccc2)CC1	i	i	i	i	i	i	nt	nt
CC(=O)C1=C(O)C(=O)N(c2ccc(O)cc2)C1c1ccccc1 (stereo not drawn)	i	nt	i	i	22.4	i	i	i
CCCOCc1ccc(O)c2ncccc12	i	i	i	i	19.3	i	i	i
Cc1ccc(C(=O)NCCn2c(N)c(C#N)c3nc4ccccc4nc32)cc1	i	i	i	i	i	i	nt	nt
COc1cc(OC)cc(-c2oc3cccnc3c2C#CCCO)c1	i	nt	i	i	21	i	i	i
COc1ccc(CNC(=O)c2cccc3c2C(=O)N(CC2CCCO2)C3)cc1 (stereo not drawn)	i	nt	i	i	31.5	i	i	i
CN1CCCN(C(=O)C2CCCN(C(=O)c3ccc4c(c3)NC(=O)CS4)C2)CC1 (stereo not drawn)	nt	nt	i	i	25.3	i	i	i
COc1ccc(/C=C2\CCC(C3CCCC3)C2=O)cc1 (stereo not drawn)	i	nt	i	i	i	i	nt	nt

From PubChem
